Measurements taken from ChEMBL document CHEMBL1765076, “17,20-Lyase inhibitors. Part 3: Design, synthesis, and structure-activity relationships of biphenylylmethylimidazole derivatives as novel 17,20-lyase inhibitors” (Bioorg Med Chem, 2011).
pIC50: −log10 of the molar value.

What was measured:
[1] = target: T1, Steroid 17-alpha-hydroxylase/17,20 lyase (Rattus norvegicus, UniProt P11715); test: Inhibition of 17,20 lyase activity in Sprague-Dawley rat testicular microsomes; design: species or system Testis
T1 sequence (P11715 whole entry): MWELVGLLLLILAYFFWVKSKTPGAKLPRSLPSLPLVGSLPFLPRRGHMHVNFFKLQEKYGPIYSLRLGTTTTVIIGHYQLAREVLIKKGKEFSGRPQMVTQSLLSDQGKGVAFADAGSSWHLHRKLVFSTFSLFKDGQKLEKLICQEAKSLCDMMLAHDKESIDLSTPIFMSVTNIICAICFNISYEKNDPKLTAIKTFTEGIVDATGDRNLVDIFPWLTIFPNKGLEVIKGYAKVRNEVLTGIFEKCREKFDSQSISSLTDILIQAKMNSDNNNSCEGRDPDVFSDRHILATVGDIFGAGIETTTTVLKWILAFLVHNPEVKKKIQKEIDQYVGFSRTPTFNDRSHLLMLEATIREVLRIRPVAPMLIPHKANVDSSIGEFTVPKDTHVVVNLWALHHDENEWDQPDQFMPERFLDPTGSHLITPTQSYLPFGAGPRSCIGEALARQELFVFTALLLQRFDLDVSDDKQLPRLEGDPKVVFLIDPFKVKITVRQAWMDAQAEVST
Method in brief: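 Testicular microsomes came from 13-week-old male SD rats, prepared by homogenisation and centrifugation. Reactions contained 75 mM phosphate (pH 7.4), 7 µg microsomal protein, 10 nM [1,2-3H]-17α-hydroxyprogesterone, 5 mM NADPH and 1–1000 nM compound (final concentrations; DMF stocks diluted in water). Incubation was 15 min at 37 °C, stopped with ethyl acetate. IC50 is the concentration halving product formation.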

[2] = target: T2, Steroid 17-alpha-hydroxylase/17,20 lyase (Homo sapiens, UniProt P05093); test: Inhibition of human 17,20 lyase activity
T2 sequence (P05093 whole entry): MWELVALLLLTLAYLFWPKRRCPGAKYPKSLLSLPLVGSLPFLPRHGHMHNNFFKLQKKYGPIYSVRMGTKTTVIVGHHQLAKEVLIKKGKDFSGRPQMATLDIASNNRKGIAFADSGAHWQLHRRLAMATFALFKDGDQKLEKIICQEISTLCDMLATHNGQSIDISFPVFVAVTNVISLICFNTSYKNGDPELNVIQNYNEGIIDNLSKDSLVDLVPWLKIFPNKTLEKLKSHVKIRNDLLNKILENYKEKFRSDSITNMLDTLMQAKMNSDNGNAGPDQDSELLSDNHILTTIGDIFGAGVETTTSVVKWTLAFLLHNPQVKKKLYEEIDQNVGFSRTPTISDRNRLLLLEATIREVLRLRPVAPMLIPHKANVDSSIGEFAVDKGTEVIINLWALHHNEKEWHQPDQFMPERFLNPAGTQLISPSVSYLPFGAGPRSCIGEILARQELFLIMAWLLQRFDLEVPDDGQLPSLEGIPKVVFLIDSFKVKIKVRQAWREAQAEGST

Cynomolgus monkey [3] = test: Antiandrogenic activity in cynomolgus monkey assessed as serum testosterone level at 3 mg/kg, po after 5 hrs (reference value: 98 +/- 33%); assay type: functional, Macaca fascicularis
Cynomolgus monkey [4] = test: Antiandrogenic activity in cynomolgus monkey assessed as serum testosterone level at 3 mg/kg, po after 2 hrs (reference value: 110 +/- 29%); assay type: functional, Macaca fascicularis
Cynomolgus monkey [5] = test: Antiandrogenic activity in cynomolgus monkey assessed as serum DHEA level at 3 mg/kg, po after 2 hrs (reference value: 116 +/- 95%); assay type: functional, Macaca fascicularis
Cynomolgus monkey [6] = test: Antiandrogenic activity in cynomolgus monkey assessed as serum DHEA level at 3 mg/kg, po after 5 hrs (reference value: 148 +/- 53%); assay type: functional, Macaca fascicularis
Cytochrome P450 3A4 = Cytochrome P450 3A4 (Homo sapiens, UniProt P08684); test: Inhibition of human CYP3A4 after 30 mins; assay type: ADME
Cytochrome P450 3A4, sequence (P08684 whole entry): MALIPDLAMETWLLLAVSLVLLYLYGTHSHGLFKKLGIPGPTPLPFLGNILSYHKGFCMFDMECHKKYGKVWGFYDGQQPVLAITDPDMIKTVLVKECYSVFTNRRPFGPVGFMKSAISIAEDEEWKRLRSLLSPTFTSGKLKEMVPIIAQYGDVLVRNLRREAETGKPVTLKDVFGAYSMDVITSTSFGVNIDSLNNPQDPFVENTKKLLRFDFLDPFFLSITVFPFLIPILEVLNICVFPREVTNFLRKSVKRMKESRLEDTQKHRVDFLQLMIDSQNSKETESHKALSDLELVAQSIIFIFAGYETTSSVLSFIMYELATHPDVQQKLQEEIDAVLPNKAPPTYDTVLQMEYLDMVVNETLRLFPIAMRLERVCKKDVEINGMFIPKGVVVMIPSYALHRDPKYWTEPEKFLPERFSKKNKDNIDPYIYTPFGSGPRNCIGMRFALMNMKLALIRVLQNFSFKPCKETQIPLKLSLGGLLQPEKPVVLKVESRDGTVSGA

Homo sapiens = organism: Homo sapiens; test: Ratio of IC50 for human CYP3A4 to IC50 for human 17,20-lyase

| pIC50 (Cytochrome P450 3A4) | Ratio IC50 (Homo sapiens) | Structure (SMILES) | pIC50 [1] | pIC50 [2] | Activity (Cynomolgus monkey [3]) | Activity (Cynomolgus monkey [4]) | Activity (Cynomolgus monkey [5]) | Activity (Cynomolgus monkey [6]) |
| --- | --- | --- | --- | --- | --- | --- | --- | --- |
|  |  | CC(=O)Nc1cccc(-c2ccc([C@](O)(c3c[nH]cn3)C(C)C)cc2)c1 | 7.85 | 7.59 | 23% | 52% | 23% | 13% |
|  |  | CC(=O)Nc1cccc(-c2ccc([C@@](O)(c3c[nH]cn3)C(C)C)cc2)c1 | 6.11 | 6.47 |  |  |  |  |
| < 5.00 | > 300 | CC[C@](O)(c1ccc(-c2cccc(NC(C)=O)c2)cc1)c1c[nH]cn1 | 7.72 | 7.66 |  |  |  |  |
| < 5.00 |  | CC[C@@](O)(c1ccc(-c2cccc(NC(C)=O)c2)cc1)c1c[nH]cn1 | 6.35 | 6.62 |  |  |  |  |
|  | > 300 | CC(=O)Nc1cccc(-c2ccc([C@](O)(c3c[nH]cn3)C(C)C)cc2)n1 |  |  |  |  |  |  |
| 5.70 | 15 | COc1ccc(-c2cccc(C(O)(c3c[nH]cn3)C(C)C)c2)cc1 (racemic) |  | 6.89 |  |  |  |  |
| 5.68 | 111 | CC(C)C(O)(c1cccc(-c2ccc(F)cc2)c1)c1c[nH]cn1 (racemic) |  | 7.72 |  |  |  |  |
| 5.62 | 49 | CC(C)C(O)(c1cccc(-c2ccc(Cl)cc2)c1)c1c[nH]cn1 (racemic) | 7.72 | 7.31 |  |  |  |  |
| 5.31 | 91 | COc1ccc(-c2ccc(C(O)(c3c[nH]cn3)C(C)C)cc2)cc1 (racemic) | 6.92 | 7.27 |  |  |  |  |
|  |  | CC(=O)Nc1cccc(-c2ccc(C(O)(c3c[nH]cn3)C(C)C)cc2)c1 (racemic) | 7.77 | 7.62 |  |  |  |  |
| 5.48 |  | CNS(=O)(=O)c1cccc(-c2ccc(C(O)(c3cnc[nH]3)C(C)C)cc2)c1 (racemic) | 7.15 | 6.80 |  |  |  |  |
| 5.28 |  | CC(C)C(O)(c1ccc(-c2ccccn2)cc1)c1c[nH]cn1 (racemic) | 6.68 | 6.82 |  |  |  |  |
| < 5.00 |  | CC(=O)Nc1cccc(-c2ccc(C(C)(O)c3c[nH]cn3)cc2)c1 (racemic) | 7.21 | 7.42 |  |  |  |  |
| < 5.00 |  | CCC(O)(c1ccc(-c2cccc(NC(C)=O)c2)cc1)c1c[nH]cn1 (racemic) | 7.60 | 7.40 |  |  |  |  |
| 5.26 |  | CC(=O)Nc1cccc(-c2ccc(C(O)(c3c[nH]cn3)C3CC3)cc2)c1 (racemic) | 7.09 | 7.35 |  |  |  |  |
| < 5.00 |  | CC(=O)Nc1cccc(-c2ccc(C(O)c3cnc[nH]3)cc2)c1 (racemic) | 6.49 | 7.11 |  |  |  |  |
| > 6.00 |  | COc1ccc2cc(C(O)(c3c[nH]cn3)C(C)C)ccc2c1 (racemic) |  |  |  |  |  |  |

| Structure (SMILES) | pIC50 (Cytochrome P450 3A4) | Ratio IC50 (Homo sapiens) | pIC50 [1] | pIC50 [2] | Activity (Cynomolgus monkey [3]) | Activity (Cynomolgus monkey [4]) | Activity (Cynomolgus monkey [5]) | Activity (Cynomolgus monkey [6]) |
| --- | --- | --- | --- | --- | --- | --- | --- | --- |
| CC(=O)Nc1cccc(-c2ccc([C@](O)(c3cnc[nH]3)C(C)C)cc2)n1 | < 5.00 |  | 7.48 | 7.59 |  |  |  |  |
| CC(=O)Nc1cccc(-c2ccc([C@@](O)(c3cnc[nH]3)C(C)C)cc2)n1 | < 5.00 |  | < 6.00 | 7.04 |  |  |  |  |
| CC(C)C(O)(c1ccc(-c2ccccc2)cc1)c1c[nH]cn1 (racemic) | 5.43 | 112 | 7.48 | 7.48 |  |  |  |  |
| CC(C)C(O)(c1ccc(-c2ccc(F)cc2)cc1)c1c[nH]cn1 (racemic) | 5.28 | 196 |  | 7.57 |  |  |  |  |
| CC(C)C(O)(c1ccc(-c2ccc(Cl)cc2)cc1)c1c[nH]cn1 (racemic) | 5.12 | 271 | 7.54 | 7.55 |  |  |  |  |
| CC(=O)Nc1ccc(-c2ccc(C(O)(c3c[nH]cn3)C(C)C)cc2)cc1 (racemic) | 6.00 |  | 7.62 | 6.92 |  |  |  |  |
| CNC(=O)c1cccc(-c2ccc(C(O)(c3c[nH]cn3)C(C)C)cc2)c1 (racemic) | 5.09 |  | 7.31 | 7.36 |  |  |  |  |
| CNC(=O)Nc1cccc(-c2ccc(C(O)(c3c[nH]cn3)C(C)C)cc2)c1 (racemic) | 5.26 |  | 7.62 | 7.68 |  |  |  |  |
| CC(=O)Nc1cccc(-c2ccc(C(O)(c3c[nH]cn3)C(C)C)cc2)n1 (racemic) | < 5.00 |  | 7.28 | 7.44 |  |  |  |  |
